Common to all, as to details: stereoisomer not certain
One assay addresses T1, UniProt Q8VGL0.
T1 sequence (whole entry): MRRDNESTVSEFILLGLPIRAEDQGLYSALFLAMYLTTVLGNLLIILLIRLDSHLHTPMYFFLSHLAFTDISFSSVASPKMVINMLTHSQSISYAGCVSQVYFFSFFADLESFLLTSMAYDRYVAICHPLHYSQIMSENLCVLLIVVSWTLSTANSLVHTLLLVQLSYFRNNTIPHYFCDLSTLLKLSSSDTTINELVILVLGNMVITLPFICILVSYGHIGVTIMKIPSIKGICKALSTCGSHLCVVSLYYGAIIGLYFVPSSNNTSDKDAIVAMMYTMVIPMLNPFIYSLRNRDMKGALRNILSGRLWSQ
The gist of the method:
(§1)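 Whether a receptor–molecule pair is responsive (active) rests on the original authors' judgment that its measured signal was statistically different from baseline. Pairs without that judgment are non-responsive (inactive). Sources used varied assay methods, commonly transient luciferase assays in mammalian cell lines.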

A further assay concerns the target T2, UniProt Q8VGU3.
T2 sequence (whole entry): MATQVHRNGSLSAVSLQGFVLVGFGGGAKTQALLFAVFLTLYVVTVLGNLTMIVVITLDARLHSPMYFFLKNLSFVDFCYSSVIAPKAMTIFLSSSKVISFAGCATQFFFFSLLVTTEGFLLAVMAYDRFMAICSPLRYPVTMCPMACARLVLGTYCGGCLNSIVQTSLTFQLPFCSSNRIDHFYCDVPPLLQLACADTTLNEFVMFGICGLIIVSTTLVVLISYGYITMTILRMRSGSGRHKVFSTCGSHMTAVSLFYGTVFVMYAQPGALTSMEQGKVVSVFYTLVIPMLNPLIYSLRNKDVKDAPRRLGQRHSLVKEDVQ
An outline of the steps: as §1

The target of the next assay is T3, UniProt Q8VGV7.
T3 sequence (whole entry): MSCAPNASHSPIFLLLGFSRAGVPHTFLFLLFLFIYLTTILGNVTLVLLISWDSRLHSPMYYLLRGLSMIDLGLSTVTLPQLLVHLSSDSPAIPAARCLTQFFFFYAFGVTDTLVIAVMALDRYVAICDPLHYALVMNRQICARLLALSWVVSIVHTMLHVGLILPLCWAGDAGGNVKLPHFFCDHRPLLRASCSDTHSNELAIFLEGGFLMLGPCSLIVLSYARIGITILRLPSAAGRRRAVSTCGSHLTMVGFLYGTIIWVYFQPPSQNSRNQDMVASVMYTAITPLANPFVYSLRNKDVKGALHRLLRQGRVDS
The gist of the method:
as §1

The target of another assay is T4, UniProt Q8VGX3.
T4 sequence (whole entry): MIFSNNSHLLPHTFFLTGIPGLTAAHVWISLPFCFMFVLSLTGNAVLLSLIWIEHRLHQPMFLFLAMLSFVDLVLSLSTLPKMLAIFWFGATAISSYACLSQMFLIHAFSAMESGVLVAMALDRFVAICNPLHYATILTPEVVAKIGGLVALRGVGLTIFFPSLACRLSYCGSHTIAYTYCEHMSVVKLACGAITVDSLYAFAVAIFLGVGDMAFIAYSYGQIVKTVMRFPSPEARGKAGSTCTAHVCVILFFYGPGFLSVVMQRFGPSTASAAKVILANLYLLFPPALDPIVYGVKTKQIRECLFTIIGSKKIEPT
An outline of the steps: as §1

The target of a further assay is T5, UniProt Q8VGX5.
T5 sequence (whole entry): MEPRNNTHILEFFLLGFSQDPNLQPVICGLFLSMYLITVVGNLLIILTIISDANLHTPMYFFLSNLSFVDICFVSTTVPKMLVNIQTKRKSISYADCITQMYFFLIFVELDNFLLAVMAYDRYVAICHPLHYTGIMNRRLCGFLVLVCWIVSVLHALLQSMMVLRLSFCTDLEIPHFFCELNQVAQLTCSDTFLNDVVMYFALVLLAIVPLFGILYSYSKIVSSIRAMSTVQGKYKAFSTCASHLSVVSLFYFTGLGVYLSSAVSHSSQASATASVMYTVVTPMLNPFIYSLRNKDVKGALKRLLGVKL
An outline of the steps:
as §1

The next assay deals with T6, UniProt Q8VGZ2.
T6 sequence (whole entry): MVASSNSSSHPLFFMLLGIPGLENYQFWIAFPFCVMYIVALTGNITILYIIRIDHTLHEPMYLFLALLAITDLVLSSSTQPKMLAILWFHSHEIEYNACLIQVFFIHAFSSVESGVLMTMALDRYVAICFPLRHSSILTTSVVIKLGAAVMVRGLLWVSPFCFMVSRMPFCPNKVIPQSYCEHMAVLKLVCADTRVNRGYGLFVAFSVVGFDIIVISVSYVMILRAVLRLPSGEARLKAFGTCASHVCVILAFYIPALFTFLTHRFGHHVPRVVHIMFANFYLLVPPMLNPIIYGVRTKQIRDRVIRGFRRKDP
The gist of the method: as §1

Another assay concerns the target T7, UniProt Q8VGZ7.
T7 sequence (whole entry): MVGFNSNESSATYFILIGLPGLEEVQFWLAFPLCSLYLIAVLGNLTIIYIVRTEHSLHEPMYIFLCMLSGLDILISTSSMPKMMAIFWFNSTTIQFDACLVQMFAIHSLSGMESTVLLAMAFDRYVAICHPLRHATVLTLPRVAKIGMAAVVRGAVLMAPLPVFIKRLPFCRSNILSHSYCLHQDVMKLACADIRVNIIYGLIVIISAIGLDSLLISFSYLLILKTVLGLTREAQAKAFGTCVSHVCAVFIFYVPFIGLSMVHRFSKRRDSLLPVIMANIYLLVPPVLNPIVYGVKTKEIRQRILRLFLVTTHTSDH
The gist of the method:
as §1

The next assay has as its target T8, UniProt Q8VH16.
T8 sequence (whole entry): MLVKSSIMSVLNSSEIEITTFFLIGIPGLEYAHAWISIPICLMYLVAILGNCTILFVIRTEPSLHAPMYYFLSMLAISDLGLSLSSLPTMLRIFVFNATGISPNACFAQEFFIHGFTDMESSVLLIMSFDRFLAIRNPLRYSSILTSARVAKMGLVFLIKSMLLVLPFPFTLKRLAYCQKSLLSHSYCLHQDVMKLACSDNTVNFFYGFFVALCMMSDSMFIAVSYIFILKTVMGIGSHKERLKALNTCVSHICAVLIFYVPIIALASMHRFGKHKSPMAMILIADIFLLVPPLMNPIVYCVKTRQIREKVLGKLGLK
The gist of the method: as §1

The target in another assay is T9, UniProt Q8VH20.
T9 sequence (whole entry): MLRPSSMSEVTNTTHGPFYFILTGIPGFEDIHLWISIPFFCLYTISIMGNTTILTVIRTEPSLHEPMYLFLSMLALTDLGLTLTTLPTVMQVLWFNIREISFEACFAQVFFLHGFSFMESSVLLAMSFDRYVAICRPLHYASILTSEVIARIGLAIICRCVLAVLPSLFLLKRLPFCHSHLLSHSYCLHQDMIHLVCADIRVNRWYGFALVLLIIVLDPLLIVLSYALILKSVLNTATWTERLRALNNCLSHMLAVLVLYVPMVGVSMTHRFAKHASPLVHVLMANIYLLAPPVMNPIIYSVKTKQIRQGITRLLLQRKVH
An outline of the steps: as §1
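Further: active if original authors judged signal statistically different from baseline.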

`CC(C=O)Cc1ccc2c(c1)OCO2` (configuration not stated): the “odorant receptor agonist call” value with UniProt Q8VGL0, in the assay with UniProt Q8VGU3, in the assay with UniProt Q8VGV7, with UniProt Q8VGX3, with UniProt Q8VGZ2 and with UniProt Q8VGZ7 was “inactive” in each case. Besides, the “odorant receptor agonist call” value in the assay with UniProt Q8VH16 and in the assay with UniProt Q8VH20 was “inactive” throughout. Besides, in the assay with UniProt Q8VGX5, the “odorant receptor agonist call” value was “active”.

Turning to `Oc1ccccc1Br`, the “odorant receptor agonist call” value in the assay with UniProt Q8VGL0, in the assay with UniProt Q8VGU3, with UniProt Q8VGV7, with UniProt Q8VGX3, with UniProt Q8VGX5 and in the assay with UniProt Q8VGZ2 was “inactive” in each case. Moreover, the “odorant receptor agonist call” value with UniProt Q8VGZ7, with UniProt Q8VH16 and with UniProt Q8VH20 was “inactive” each time.

`OCc1ccc2c(c1)OCO2`: the “odorant receptor agonist call” value with UniProt Q8VGL0, with UniProt Q8VGU3, with UniProt Q8VGV7, with UniProt Q8VGX3, with UniProt Q8VGX5 and with UniProt Q8VGZ2 was “inactive” in each case. Besides, the “odorant receptor agonist call” value with UniProt Q8VGZ7, with UniProt Q8VH16 and with UniProt Q8VH20 was “inactive” in each case.

Source of the values: the M2OR odorant receptor database.
